Assay results: article PMC8416640 (Biochemistry and Biophysics Reports, 2021)

Tests used:
ccT2R200-1 = ccT2R200-1 (Cyprinus carpio, UniProt A0A2Z6FB23); type: cell-based, common carp (Cyprinus carpio); conditions: for response of ccT2R200-1 in screening of bitter compounds: single screening concentration per compound, vs control buffer
ccT2R200-2 = ccT2R200-2 (Cyprinus carpio, UniProt A0A2Z6FB19); type: cell-based, common carp (Cyprinus carpio); conditions: for response of ccT2R200-2 in screening of bitter compounds: single screening concentration per compound, vs control buffer
ccT2R203-1 = type: cell-based, common carp (Cyprinus carpio); conditions: for response of ccT2R203-1 in screening of bitter compounds: single screening concentration per compound, vs control buffer
drT2R4 = conditions: zebrafish receptor; cited from earlier work
ccT2R202-1 = type: cell-based, common carp (Cyprinus carpio); conditions: single screening concentration per compound, vs control buffer
Outline: (§1)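 Transient co-transfection of HEK293T cells with a pEAK10 vector carrying the carp receptor (cloned from lip cDNA or head genomic DNA) with an N-terminal sst tag (first 45 residues of rat somatostatin receptor 3), human Gα16gust44 and mt-apoclytin-II. Cells were exposed to each bitter test compound at one fixed screening concentration. Luminescence was read as area under the curve in RLU. More than three independent experiments were run in duplicate or triplicate, with paired t-tests.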

ccT2R201 = ccT2R201 (Cyprinus carpio, UniProt A0A2Z6FB59); type: cell-based, common carp (Cyprinus carpio); conditions: for response of ccT2R201 in screening of bitter compounds: single screening concentration per compound, vs control buffer
Outline: as §1

drT2R3a = conditions: approximate, one range for four receptors; cited from earlier work
drT2R1 = conditions: drT2R1, approximate, one range for four receptors; cited from earlier work
mfT2R1 = conditions: mfT2R1, approximate, one range for four receptors; cited from earlier work
lcT2R01 = conditions: lcT2R01, approximate, one range for four receptors; cited from earlier work
ccT2R202-2 = type: cell-based, common carp (Cyprinus carpio); conditions: single screening concentration per compound, vs control buffer
Outline: as §1

ccT2R200-1, sequence (A0A2Z6FB23 1-321): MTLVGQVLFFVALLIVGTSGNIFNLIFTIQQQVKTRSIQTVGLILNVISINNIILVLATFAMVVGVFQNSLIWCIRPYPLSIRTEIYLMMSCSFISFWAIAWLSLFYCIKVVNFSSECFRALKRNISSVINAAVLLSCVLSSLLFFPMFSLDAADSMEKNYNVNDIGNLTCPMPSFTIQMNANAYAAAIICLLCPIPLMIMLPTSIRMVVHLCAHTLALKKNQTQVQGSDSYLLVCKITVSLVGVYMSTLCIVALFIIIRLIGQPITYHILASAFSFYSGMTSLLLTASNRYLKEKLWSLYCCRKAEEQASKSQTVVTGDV
ccT2R200-2, sequence (A0A2Z6FB19 1-321): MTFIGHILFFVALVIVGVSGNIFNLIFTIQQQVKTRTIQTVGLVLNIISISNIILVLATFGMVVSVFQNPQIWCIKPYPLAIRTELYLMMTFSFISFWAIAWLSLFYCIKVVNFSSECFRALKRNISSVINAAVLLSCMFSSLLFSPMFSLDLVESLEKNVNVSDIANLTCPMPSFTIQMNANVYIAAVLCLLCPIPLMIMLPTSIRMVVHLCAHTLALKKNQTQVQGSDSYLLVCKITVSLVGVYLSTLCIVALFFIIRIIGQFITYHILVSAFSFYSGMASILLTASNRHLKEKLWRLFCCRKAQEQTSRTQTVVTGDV
ccT2R201, sequence (A0A2Z6FB59 1-327): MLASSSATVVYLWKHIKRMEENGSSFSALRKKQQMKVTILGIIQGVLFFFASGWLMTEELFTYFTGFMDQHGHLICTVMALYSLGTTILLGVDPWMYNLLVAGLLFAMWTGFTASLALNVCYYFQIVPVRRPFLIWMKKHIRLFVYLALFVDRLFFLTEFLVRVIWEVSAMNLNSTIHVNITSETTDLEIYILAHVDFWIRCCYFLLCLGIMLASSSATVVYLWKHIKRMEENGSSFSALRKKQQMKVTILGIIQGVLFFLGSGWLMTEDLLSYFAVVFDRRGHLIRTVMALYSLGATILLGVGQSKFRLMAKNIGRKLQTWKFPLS

Molecule	response of ccT2R200-1 in screening of bitter compounds (ccT2R200-1)	response of ccT2R203-1 in screening of bitter compounds (ccT2R203-1)	response of ccT2R201 in screening of bitter compounds (ccT2R201)	also measured
C=C(C)[C@@H]1[C@H]2OC(=O)[C@@H]1[C@]1(O)C[C@H]3O[C@]34C(=O)O[C@H]2[C@]14C [picrotoxinin]	strongly activated	strongly activated		EC50 (ccT2R200-1): 510 ± 26 µM; response of ccT2R200-2 in screening of bitter compounds (ccT2R200-2): strongly activated; EC50 (ccT2R203-1; ccT2R203-1, dose-response with seven concentrations, HEK293T, luminescence AUC): 425 ± 99 µM; response of drT2R4 (drT2R4): does not respond
CNC(N)=S [methylthiourea]		weakly responded		
O=C1C[C@@H]2OCC=C3CN4CC[C@]56c7ccccc7N1[C@H]5[C@H]2[C@H]3C[C@H]46 [strychinine]	weakly responded			response of ccT2R202-1 in screening of bitter compounds (ccT2R202-1): weakly activated
CC1=C[C@H]2[C@H]3[C@H](C(C)=C4[C@H]5OC(=O)[C@@H](C)[C@@H]5CC[C@](C)(O)[C@@H]43)[C@@]13[C@@H]2[C@@](C)(O)CC[C@H]1[C@H](C)C(=O)O[C@@H]13 [absinthin]	weakly responded	weakly responded		response of ccT2R200-2 in screening of bitter compounds (ccT2R200-2): weakly responded
CCCc1cc(=O)[nH]c(=S)[nH]1 [PROP]	weakly responded	strongly activated	strongly activated	response of ccT2R200-2 in screening of bitter compounds (ccT2R200-2): strongly activated
amarogentin	strongly activated		strongly activated	
CC(C)[C@]12CC(=O)[C@H](C)[C@H]1C2 [α-thujon]	weakly responded			
OCc1ccccc1O[C@@H]1O[C@H](CO)[C@@H](O)[C@H](O)[C@H]1O [D-(−)-salicin]			weakly responded	
CC[N+](CC)(CC(=O)Nc1c(C)cccc1C)Cc1ccccc1 [denatonium benzoate]			weakly responded	EC50 (ccT2R201): 44 ± 5 µM; EC50 (drT2R3a): 300 to 3000 µM; EC50 (drT2R1): 300 to 3000 µM; EC50 (mfT2R1): 300 to 3000 µM; EC50 (lcT2R01): 300 to 3000 µM
CN(C)C=S [dimethyl-thioformamide]	weakly responded	weakly responded		
O=C(O)c1cc(=O)c2c(OCC(O)COc3cccc4oc(C(=O)O)cc(=O)c34)cccc2o1 [cromolyne]	weakly responded			
C=C1CC[C@@H]2[C@](C)(CO)[C@H](O)CC[C@@]2(C)[C@@H]1C/C=C1/C(=O)OC[C@H]1O [andrographolide]	strongly activated	weakly responded		EC50 (ccT2R200-1): 182 ± 7 µM; EC50 (ccT2R200-2): 335 ± 38 µM; response of ccT2R200-2 in screening of bitter compounds (ccT2R200-2): strongly activated; response of ccT2R202-2 in screening of bitter compounds (ccT2R202-2): weakly activated
O=C(N[C@H](CO)[C@H](O)c1ccc([N+](=O)[O-])cc1)C(Cl)Cl [chloramphenicol]			weakly responded	
COc1cc2c(c(OC)c1OC)-c1ccc(OC)c(=O)cc1[C@@H](NC(C)=O)CC2 [colchicine]			weakly responded	
